The values below come from ChEMBL document CHEMBL4477183, “Antimicrobial Peptide from the Wild Bee Hylaeus signatus Venom and Its Analogues: Structure-Activity Study and Synergistic Effect with Antibiotics” (J Nat Prod, 2016).

≈ marks a conversion by molar mass, not a printed value. Non-standard residues stand in square brackets, D forms with d. Residues, ends and D or L forms follow the SMILES beside them.

Series [1] has as its system Staphylococcus aureus. Briefly: Antimicrobial activity against Staphylococcus aureus clinical isolates from Liberec regional hospital assessed as reduction in bacterial growth after 20 hrs by broth microdilution assay. (In general: Dilution methods test growth across graded concentrations, often in twofold steps.)
The test system of series [2] is Pseudomonas aeruginosa. Briefly: Antimicrobial activity against Pseudomonas aeruginosa clinical isolates assessed as reduction in bacterial growth after 20 hrs by […]. Type of series: functional. The procedure, abridged: (§1)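 Broth microdilution in LB (YPG for C. albicans) with 2-fold serial dilutions, final 0.1–100 μM. Mid-log cells grown 3–5 h at 37 °C were added at about 5 × 10^5 cfu/mL, then incubated 20 h at 37 °C with shaking. A540 was read every 15 min to build growth curves. Medium with cells served as growth control; at least three runs in duplicate.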

The test system of series [3] is Pseudomonas aeruginosa. Kind of series: Antimicrobial activity against Pseudomonas aeruginosa 5482 assessed as reduction in bacterial growth after 20 hrs […]. Particulars: Pseudomonas aeruginosa, 5482, 20 h. It is filed as functional. The gist of the method: as §1
The test system of series [4] is Staphylococcus aureus. Briefly: Antimicrobial activity against Staphylococcus aureus clinical isolates assessed as FIC index in presence of amoxicillin after 20 hrs by drop diffusion test. It is filed as functional.
For series [5], the system named is Escherichia coli. Briefly: Antimicrobial activity against Escherichia coli assessed as reduction in bacterial growth after 20 hrs by […]. Type of series: functional. The gist of the method:
as §1

Series [6] relates to Pseudomonas aeruginosa. Briefly: Antimicrobial activity against Pseudomonas aeruginosa clinical isolates assessed as FIC index in presence of tetracycline after 20 hrs by drop diffusion test. Type of series: functional.
Series [7] relates to Staphylococcus epidermidis. Kind of series: Antimicrobial activity against Staphylococcus epidermidis assessed as reduction in bacterial growth after 20 hrs by broth microdilution assay.
In series [8] the test system is Staphylococcus aureus. Kind of series: Antimicrobial activity against Staphylococcus aureus 6271 assessed as reduction in bacterial growth after 20 hrs by broth microdilution assay. Conditions: Staphylococcus aureus, 6271, 20 h.
For series [9], the system named is Candida albicans. Kind of series: Antifungal activity against Candida albicans assessed as reduction in fungal growth after 20 hrs by […]. Type of series: functional. The gist of the method:
as §1

The test system of series [10] is Staphylococcus aureus. Briefly: Antimicrobial activity against Staphylococcus aureus clinical isolates from university hospital in Motol assessed as reduction in bacterial growth after 20 hrs by drop diffusion test. It is filed as functional.
Series [11] concerns Micrococcus luteus. Briefly: Antimicrobial activity against Micrococcus luteus assessed as reduction in bacterial growth after 20 hrs by […]. It is filed as functional. The procedure, abridged: as §1
The nature of series [12]: Hemolytic activity in human type RBC after 1 hr. Particulars: red blood cells (erythrocytes), read-out: LC50. Type of series: ADME, cell-based, Erythrocyte. The gist of the method: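 Peptides at 2.5–400 μM were incubated with a 4% suspension of human erythrocytes in physiological solution for 1 h at 37 °C, then centrifuged at 250g for 5 min; supernatant A540 was read. Saline-treated cells gave 0% lysis and 0.2% Triton X-100 gave 100%. LC50 is the concentration lysing 50% of cells; duplicates in at least two independent experiments.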

Series [13] concerns Pseudomonas aeruginosa. Briefly: Antimicrobial activity against Pseudomonas aeruginosa clinical isolates assessed as FIC index in presence of rifampicin after 20 hrs by drop diffusion test. Type of series: functional.
The test system of series [14] is Bacillus subtilis. Kind of series: Antimicrobial activity against Bacillus subtilis assessed as reduction in bacterial growth after 20 hrs by […]. Type of series: functional. The procedure, abridged:
as §1

The MIC is the lowest concentration found to suppress growth. Take `CC[C@@H](C)[C@@H](NC(=O)CN)C(=O)N[C@H](CC(C)C)C(=O)N[C@H](CO)C(=O)N[C@H](CO)C(=O)N[C@H](CC(C)C)C(=O)N[C@H](CC(C)C)C(=O)N[C@H](CCCCN)C(=O)N[C@H](CCCCN)C(=O)N[C@H](CC(C)C)C(=O)N[C@H](CCCCN)C(=O)N[C@H](CCCCN)C(=O)N[C@@H](C(=O)N[C@@H](C(=O)N[C@H](C)C(=O)N[C@H](CCCCN)C(N)=O)[C@H](C)CC)[C@H](C)CC` (H-G[dI][dL][dS][dS][dL][dL][dK][dK][dL][dK][dK][dI][dI][dA][dK]-NH2): the MIC in [1] is 2.6 µM (≈ 4.56 µg/mL); in series [2], 9.7 µM (≈ 17 µg/mL); in [3] it was 4.5 µM (≈ 7.89 µg/mL); in series [5] it was 4.5 µM (≈ 7.89 µg/mL); in series [7], 3.2 µM (≈ 5.61 µg/mL); in [8], 5.7 µM (≈ 9.99 µg/mL). Further, the MIC was 9 µM (≈ 15.8 µg/mL) in series [9], 6.3 µM (≈ 11 µg/mL) in series [10], not above 3 µM in series [11] and not above 7 µM in series [14]. The “fractional inhibitory concentration index (FICI)” value in series [4] was determined as 0.63; in [6] it was 0.75; in [13], 0.3. The HC50 at 1 h in [12] was 333 µM.

Turning to `CC[C@@H](C)[C@@H](NC(=O)CN)C(=O)N[C@H](CC(C)C)C(=O)N[C@H](CO)C(=O)N[C@H](CO)C(=O)N[C@H](CC(C)C)C(=O)N[C@H](Cc1c[nH]c2ccccc12)C(=O)N[C@H](CCCCN)C(=O)N[C@H](CCCCN)C(=O)N[C@H](CC(C)C)C(=O)N[C@H](CCCCN)C(=O)N[C@H](CCCCN)C(=O)N[C@@H](C(=O)N[C@@H](C(=O)N[C@H](C)C(=O)N[C@H](CCCCN)C(N)=O)[C@H](C)CC)[C@H](C)CC` (H-G[dI][dL][dS][dS][dL][dW][dK][dK][dL][dK][dK][dI][dI][dA][dK]-NH2), the MIC in series [1] was found to be 2.9 µM (≈ 5.29 µg/mL); in series [2], 8.8 µM (≈ 16.1 µg/mL); in [3], 6.7 µM (≈ 12.2 µg/mL); in series [5], 5 µM (≈ 9.13 µg/mL); in [7] it was 1.7 µM (≈ 3.1 µg/mL); in series [8] it was 6.3 µM (≈ 11.5 µg/mL). Also, the MIC is 8 µM (≈ 14.6 µg/mL) in series [9], 3.2 µM (≈ 5.84 µg/mL) in series [10], not above 3 µM in [11] and not above 7 µM in series [14]. Further, the results for the “fractional inhibitory concentration index (FICI)” value in series [4], in series [6] and in series [13] were 0.73, 0.58 and 0.29, respectively. Moreover, in series [12], the HC50 at 1 h was found to be 191 µM.

As for `CC[C@@H](C)[C@@H](NC(=O)CN)C(=O)N[C@H](CCSC)C(=O)N[C@H](CO)C(=O)N[C@H](CO)C(=O)N[C@H](CC(C)C)C(=O)N[C@H](CCSC)C(=O)N[C@H](CCCCN)C(=O)N[C@H](CCCCN)C(=O)N[C@H](CC(C)C)C(=O)N[C@H](CCCCN)C(=O)N[C@H](CCCCN)C(=O)N[C@@H](C(=O)N[C@@H](C(=O)N[C@H](C)C(=O)N[C@H](CCCCN)C(N)=O)[C@H](C)CC)[C@H](C)CC` (H-G[dI][dM][dS][dS][dL][dM][dK][dK][dL][dK][dK][dI][dI][dA][dK]-NH2), the MIC in series [1] amounted to 7 µM (≈ 12.5 µg/mL); in series [2], 8.5 µM (≈ 15.2 µg/mL); in series [3], 3.2 µM (≈ 5.72 µg/mL); in series [5], 6.3 µM (≈ 11.3 µg/mL); in [7], 2.2 µM (≈ 3.93 µg/mL); in series [8], 13 µM (≈ 23.2 µg/mL). The MIC is 8 µM (≈ 14.3 µg/mL) in [9], 16 µM (≈ 28.6 µg/mL) in series [10], not above 3 µM in series [11] and not above 7 µM in series [14]. The “fractional inhibitory concentration index (FICI)” value was determined as 0.54 in series [4], 0.67 in series [6] and 0.32 in [13]. In addition, in series [12], the HC50 at 1 h was more than 400 µM.

Take `CC1(C)S[C@@H]2[C@H](NC(=O)[C@H](N)c3ccc(O)cc3)C(=O)N2[C@H]1C(=O)O` [AMOXICILLIN]: the MIC in series [1] was 35 µM (≈ 12.8 µg/mL); in [2], more than 100 µM; in series [3], more than 100 µM; in series [5], 2.7 µM (≈ 0.987 µg/mL); in series [7], 35 µM (≈ 12.8 µg/mL); in series [8], 17 µM (≈ 6.21 µg/mL). The MIC in series [10] came out at 3.5 µM (≈ 1.28 µg/mL).

On to H-GILSSLLKKLKKIIAK-NH2, for which the MIC in series [1] was 3.8 µM; in series [2] it was 7.5 µM; in series [3] it was 5 µM; in series [5], 8 µM; in series [7], 1.8 µM; in [8], 16 µM. Also, the MIC is 10 µM in series [9], 5 µM in series [10], not above 3 µM in [11] and not above 7 µM in series [14]. The “fractional inhibitory concentration index (FICI)” value is given as 0.69 in series [4], 0.54 in series [6] and 0.39 in series [13]. Further, the HC50 at 1 h in series [12] was 284 µM.

On to H-GILSSLLKKLKKWIAK-NH2, for which the MIC in [1] came to 2.6 µM; in series [2], 21 µM; in series [3], 8 µM; in series [5], 4 µM; in [7], 1.6 µM; in [8], 8 µM. The MIC in [9] is 16 µM; in series [10], 4 µM; in [11], not above 3 µM; in series [14], not above 7 µM. Besides, the entries for the “fractional inhibitory concentration index (FICI)” value in series [4], in [6] and in series [13] were 0.56, 0.63 and 0.27, respectively. Also, the HC50 at 1 h in series [12] came out at 115 µM.

Consider H-GILSSLWKKPKKIIAK-NH2, for which the MIC in series [1] was more than 100 µM; in series [2], more than 100 µM; in series [3], 98 µM; in series [5] it was more than 100 µM; in series [7], more than 100 µM; in [8], more than 100 µM. The MIC in [9] was more than 100 µM; in series [10], more than 100 µM; in series [11], 5.8 µM; in [14], 49 µM. The HC50 at 1 h in series [12] was more than 400 µM.

Regarding H-GIMISLMKKLAAHIAK-NH2, the MIC is 35 µM in series [1]; more than 100 µM in series [2]; 47 µM in [3]; 12 µM in series [5]; 8.8 µM in [7]; 43 µM in series [8]. For the same compound, the MIC was 12 µM in series [9], 65 µM in series [10], not above 3 µM in series [11] and not above 7 µM in series [14]. The HC50 at 1 h in [12] turned out to be 320 µM.

For H-GIMSSLMKKLAAHIAK-NH2, the MIC in series [1] stood at 53 µM; in [2] it was 68 µM; in [3], 20 µM; in [5] it was 15 µM; in [7], 13 µM; in series [8], 63 µM. Besides, the MIC in series [9] is 18 µM; in series [10] it was 64 µM; in series [11], not above 3 µM; in [14], not above 7 µM. Further, the “fractional inhibitory concentration index (FICI)” value in series [6] was determined as 0.56; in series [13] it was 0.26. The HC50 at 1 h in series [12] was more than 400 µM.

Regarding H-GIMSSLMKKLAAHIKK-NH2, the MIC was determined as 77 µM in series [1]; 46 µM in series [2]; 23 µM in series [3]; 20 µM in [5]; 11 µM in series [7]; 85 µM in series [8]. Also, the MIC was 5 µM in series [9], 90 µM in [10], not above 3 µM in series [11] and not above 7 µM in series [14]. The HC50 at 1 h in [12] was more than 400 µM.

For H-GIMSSLMKKLKAHIAK-NH2, the MIC was more than 100 µM in [1]; 47 µM in series [2]; 26 µM in series [3]; 30 µM in series [5]; 16 µM in series [7]; more than 100 µM in [8]. Also, the minimal inhibitory concentration (MIC) in [9] is 23 µM; in [10], more than 100 µM; in series [11], not above 3 µM; in [14], not above 7 µM. Moreover, the figures for the “fractional inhibitory concentration index (FICI)” value in series [6] and in series [13] were 0.31 and 0.21, respectively. Also, the HC50 at 1 h in series [12] is more than 400 µM.

For H-GIMSSLMKKLKKHIAK-NH2, the minimum inhibitory concentration (MIC) in series [1] was more than 100 µM; in [2], 17 µM; in [3] it was 6.4 µM; in series [5], 26 µM; in [7] it was 10 µM; in [8] it was more than 100 µM. The MIC in [9] was 12 µM; in series [10] it was more than 100 µM; in series [11], not above 3 µM; in series [14] it was not above 7 µM. In addition, the “fractional inhibitory concentration index (FICI)” value in series [6] is listed as 0.39; in series [13], 0.23. The HC50 at 1 h in series [12] was more than 400 µM.
